# Experimental data reported in ChEMBL document CHEMBL1129535, “Antitumor agents. 164. Podophenazine, 2'',3''-dichloropodophenazine, benzopodophenazine, and their 4 beta-p-nitroaniline derivatives as novel DNA topoisomerase II inhibitors” (J Med Chem, 1996).
# Test system: not listed separately
# Assay: The differential toxicity ratio was defined as IC50(KB/7d)/IC50(KB)
# Format: functional
# Conditions: not given
# Method in brief: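 The ratio IC50(KB/7d)/IC50(KB) uses IC50s from 2-day treatments scored by trypan-blue-excluding hemacytometer counts. KB/7d is an etoposide-selected subclone with reduced topoisomerase II.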
row,Compound,Ratio
1,COc1cc([C@@H]2c3cc4nc5ccccc5nc4cc3[C@@H](Nc3ccc([N+](=O)[O-])cc3)[C@H]3COC(=O)[C@H]23)cc(OC)c1O,5
2,COc1cc([C@@H]2c3cc4c(cc3[C@@H](O[C@@H]3O[C@@H]5CO[C@@H](C)O[C@H]5[C@H](O)[C@H]3O)[C@H]3COC(=O)[C@H]23)OCO4)cc(OC)c1O [ETOPOSIDE],145
3,COc1cc([C@@H]2c3cc4c(cc3[C@@H](Nc3ccc([N+](=O)[O-])cc3)[C@H]3COC(=O)[C@H]23)OCO4)cc(OC)c1O,17 KB 7d-1
4,COc1cc([C@@H]2c3cc4nc5cc(Cl)c(Cl)cc5nc4cc3[C@@H](Nc3ccc([N+](=O)[O-])cc3)[C@H]3COC(=O)[C@H]23)cc(OC)c1O,22
5,COc1cc([C@@H]2c3cc(O)c(O)cc3[C@@H](Nc3ccc([N+](=O)[O-])cc3)[C@H]3COC(=O)[C@H]23)cc(OC)c1O,39

# Test system: Nucleic Acid
# Assay: Stimulation of in vitro Topoisomerase II-Linked DNA Complex Formation and Interference with Etoposide-Induced Cleavage at concentration 100 uM
# Format: functional
# Conditions: not given
# Method in brief: (§1)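 Buffer: 30 mM Tris-HCl pH 7.6, 60 mM KCl, 8 mM MgCl2, 3 mM ATP, 15 mM β-mercaptoethanol and 30 μg/mL BSA, with 4 U topoisomerase II. Reactions ran 30 min at 37 °C. Protein-linked DNA was K+/SDS-precipitated and counted (cpm), mean ± SD of 2–4 determinations.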
row,cpm,Compound
1,446,COc1cc([C@@H]2c3cc4nc5ccccc5nc4cc3[C@@H](Nc3ccc([N+](=O)[O-])cc3)[C@H]3COC(=O)[C@H]23)cc(OC)c1O
2,1840,COc1cc([C@@H]2c3cc4c(cc3[C@@H](O[C@@H]3O[C@@H]5CO[C@@H](C)O[C@H]5[C@H](O)[C@H]3O)[C@H]3COC(=O)[C@H]23)OCO4)cc(OC)c1O [ETOPOSIDE]
3,101,COc1cc([C@@H]2c3cc4nc5cc(Cl)c(Cl)cc5nc4cc3[C@@H](Nc3ccc([N+](=O)[O-])cc3)[C@H]3COC(=O)[C@H]23)cc(OC)c1O

# Test system: KB
# Assay: Growth inhibitory activity (antiproliferative) against KB/7d cell lines
# Format: functional, cell-based
# Conditions: Homo sapiens
# Method in brief: (§2)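 Cells (50 000 or 5000 per well) were seeded and left overnight. Compound was diluted from DMSO stocks into medium at 2× final and added in duplicate. After 2 days the cells were trypsinized and suspended in PBS with 0.5% trypan blue. Viable cells, those not staining blue, were counted by hemacytometer. IC50 was read graphically. KB/7d is an etoposide-selected multidrug-resistant subclone with reduced topoisomerase II.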
row,Compound,IC50 [µM]
1,COc1cc([C@@H]2c3cc4nc5ccccc5nc4cc3[C@H](O)[C@H]3COC(=O)[C@H]23)cc(OC)c1OC,6.21
2,COc1cc([C@@H]2c3cc4c(cc3[C@@H](Nc3ccc([N+](=O)[O-])cc3)[C@H]3COC(=O)[C@H]23)OCO4)cc(OC)c1O,0.55
3,COc1cc([C@@H]2c3cc4nc5cc(Cl)c(Cl)cc5nc4cc3[C@H](O)[C@H]3COC(=O)[C@H]23)cc(OC)c1OC,9.2
4,COc1cc([C@@H]2c3cc(O)c(O)cc3[C@@H](Nc3ccc([N+](=O)[O-])cc3)[C@H]3COC(=O)[C@H]23)cc(OC)c1O,16.6

# Now from value to molecule:
row,IC50 [µM],Compound
1,0.56,COc1cc([C@@H]2c3cc4nc5ccccc5nc4cc3[C@@H](Nc3ccc([N+](=O)[O-])cc3)[C@H]3COC(=O)[C@H]23)cc(OC)c1O
2,23.8,COc1cc([C@@H]2c3cc4c(cc3[C@@H](O[C@@H]3O[C@@H]5CO[C@@H](C)O[C@H]5[C@H](O)[C@H]3O)[C@H]3COC(=O)[C@H]23)OCO4)cc(OC)c1O [ETOPOSIDE]
3,10.6,COc1cc([C@@H]2c3cc4nc5cc(Cl)c(Cl)cc5nc4cc3[C@@H](Nc3ccc([N+](=O)[O-])cc3)[C@H]3COC(=O)[C@H]23)cc(OC)c1O

# Test system: Nucleic Acid
# Assay: Stimulation of in vitro Topoisomerase II-Linked DNA Complex Formation and Interference with Etoposide-Induced Cleavage at concentration 1 uM
# Format: functional
# Conditions: not given
# Method in brief: as §1
row,cpm,Compound
1,320,COc1cc([C@@H]2c3cc4nc5ccccc5nc4cc3[C@@H](Nc3ccc([N+](=O)[O-])cc3)[C@H]3COC(=O)[C@H]23)cc(OC)c1O
2,216,COc1cc([C@@H]2c3cc4c(cc3[C@@H](O[C@@H]3O[C@@H]5CO[C@@H](C)O[C@H]5[C@H](O)[C@H]3O)[C@H]3COC(=O)[C@H]23)OCO4)cc(OC)c1O [ETOPOSIDE]
3,105,COc1cc([C@@H]2c3cc4nc5cc(Cl)c(Cl)cc5nc4cc3[C@@H](Nc3ccc([N+](=O)[O-])cc3)[C@H]3COC(=O)[C@H]23)cc(OC)c1O

# Test system: KB
# Assay: Growth inhibitory activity (antiproliferative) against KB cell lines
# Format: functional, cell-based
# Conditions: Homo sapiens
# Method in brief: as §2
row,Compound,IC50 [µM]
1,COc1cc([C@@H]2c3cc4nc5ccccc5nc4cc3[C@H](O)[C@H]3COC(=O)[C@H]23)cc(OC)c1OC,23.4
2,COc1cc([C@@H]2c3cc4c(cc3[C@@H](Nc3ccc([N+](=O)[O-])cc3)[C@H]3COC(=O)[C@H]23)OCO4)cc(OC)c1O,0.032
3,COc1cc([C@@H]2c3cc4nc5cc(Cl)c(Cl)cc5nc4cc3[C@H](O)[C@H]3COC(=O)[C@H]23)cc(OC)c1OC,13.3
4,COc1cc([C@@H]2c3cc(O)c(O)cc3[C@@H](Nc3ccc([N+](=O)[O-])cc3)[C@H]3COC(=O)[C@H]23)cc(OC)c1O,0.42

# Results, then the molecule that gave them:
row,IC50 [µM],Compound
1,0.11,COc1cc([C@@H]2c3cc4nc5ccccc5nc4cc3[C@@H](Nc3ccc([N+](=O)[O-])cc3)[C@H]3COC(=O)[C@H]23)cc(OC)c1O
2,0.164,COc1cc([C@@H]2c3cc4c(cc3[C@@H](O[C@@H]3O[C@@H]5CO[C@@H](C)O[C@H]5[C@H](O)[C@H]3O)[C@H]3COC(=O)[C@H]23)OCO4)cc(OC)c1O [ETOPOSIDE]
3,0.48,COc1cc([C@@H]2c3cc4nc5cc(Cl)c(Cl)cc5nc4cc3[C@@H](Nc3ccc([N+](=O)[O-])cc3)[C@H]3COC(=O)[C@H]23)cc(OC)c1O
4,6.63,COc1cc([C@@H]2c3cc4nc5cc6ccccc6cc5nc4cc3[C@@H](Nc3ccc([N+](=O)[O-])cc3)[C@H]3COC(=O)[C@H]23)cc(OC)c1O

# Test system: Nucleic Acid
# Assay: Stimulation of in vitro Topoisomerase II-Linked DNA Complex Formation and Interference with Etoposide-Induced Cleavage at concentration 50 uM
# Format: functional
# Conditions: not given
# Method in brief: as §1
row,Compound,cpm
1,COc1cc([C@@H]2c3cc4c(cc3[C@@H](Nc3ccc([N+](=O)[O-])cc3)[C@H]3COC(=O)[C@H]23)OCO4)cc(OC)c1O,2930
2,COc1cc([C@@H]2c3cc(O)c(O)cc3[C@@H](Nc3ccc([N+](=O)[O-])cc3)[C@H]3COC(=O)[C@H]23)cc(OC)c1O,661

# The next lines start with the values.
row,cpm,Compound
1,309,COc1cc([C@@H]2c3cc4nc5ccccc5nc4cc3[C@@H](Nc3ccc([N+](=O)[O-])cc3)[C@H]3COC(=O)[C@H]23)cc(OC)c1O
2,2460,COc1cc([C@@H]2c3cc4c(cc3[C@@H](O[C@@H]3O[C@@H]5CO[C@@H](C)O[C@H]5[C@H](O)[C@H]3O)[C@H]3COC(=O)[C@H]23)OCO4)cc(OC)c1O [ETOPOSIDE]
3,103,COc1cc([C@@H]2c3cc4nc5cc(Cl)c(Cl)cc5nc4cc3[C@@H](Nc3ccc([N+](=O)[O-])cc3)[C@H]3COC(=O)[C@H]23)cc(OC)c1O
